This passage reports Activity results from ChEMBL document CHEMBL3272177, “Hypolipidemic alkoxybenzoic acids” (1976).

Common to all, as to parameters: scale not given: the % may be the effect or the level left
Assay [1] is filed under the species Rattus norvegicus. The experiment in a line: Reduction in triglyceride level in CFE rat […] in serum at 0.05% of diet treated through diet for 6 days relative to control. It counts as functional. Put shortly: (§1)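 Compound dissolved in methanol-chloroform (1:3 v/v), mixed into ground rat chow at 0.1, 0.05 or 0.025% (w/w), and solvent evaporated; controls received solvent-treated chow. Rats fed ad libitum with water for 6 days, then killed fed and bled. Serum sterols and triglycerides measured by autoanalyzer. Values given as percent of control, mean ± SE; significance by Student's t test.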

The species named for assay [2] is Rattus norvegicus. The experiment in a line: Reduction in sterol level in CFE rat […] in serum at 0.05% of diet treated through diet for 6 days relative to control. It counts as functional. In short, it runs like this:
as §1

The species named for assay [3] is Rattus norvegicus. The experiment in a line: Reduction in triglyceride level in CFE rat […] in serum at 0.1% of diet treated through diet for 6 days relative to control. It counts as functional. Put shortly: as §1
The species named for assay [4] is Rattus norvegicus. The experiment in a line: Reduction in sterol level in CFE rat […] in serum at 0.1% of diet treated through diet for 6 days relative to control. It counts as functional. Put shortly:
as §1

The species entered for assay [5] is Rattus norvegicus. The experiment in a line: Reduction in sterol level in CFE rat […] at 0.025% of diet treated through diet for 6 days relative to control. Format: functional, Serum. Put shortly:
as §1

The species named for assay [6] is Rattus norvegicus. The experiment in a line: Reduction in triglyceride level in CFE rat […] at 0.025% of diet treated through diet for 6 days relative to control. It counts as functional, Serum. In short, it runs like this:
as §1

Regarding `COC(=O)c1ccc(OCCCCCCCCCCCSCc2ccccc2)cc1`, the Activity in the assay filed under Rattus norvegicus [1] came to 49%; in the assay filed under Rattus norvegicus [2], 85%; in the assay filed under Rattus norvegicus [3], 58%; in the assay listed under Rattus norvegicus [4], 87%; in the assay filed under Rattus norvegicus [5] it was 91%; in the assay filed under Rattus norvegicus [6] it was 64%.
Turning to `CCCCSCCCCCCCCCCCOc1ccc(C(=O)O)cc1`, the Activity in the assay listed under Rattus norvegicus [1] came to 53%; in the assay filed under Rattus norvegicus [2] it was 76%; in the assay listed under Rattus norvegicus [3] it was 60%; in the assay listed under Rattus norvegicus [4] it was 76%; in the assay filed under Rattus norvegicus [5], 70%; in the assay listed under Rattus norvegicus [6] it was 60%.
Turning to `CCCCCCCCCCCC(CCOc1ccc(C(=O)OC)cc1)OS(=O)(=O)c1ccc(C)cc1` (stereo unspecified), the Activity in the assay filed under Rattus norvegicus [1] was determined as 91%; in the assay listed under Rattus norvegicus [2], 103%; in the assay filed under Rattus norvegicus [3], 86%; in the assay listed under Rattus norvegicus [4] it was 98%; in the assay listed under Rattus norvegicus [5] it was 102%; in the assay listed under Rattus norvegicus [6], 91%.
In the case of `CCCCCCCCCCCC1OC1CCCOc1ccc(C(=O)O)cc1` (stereo unspecified), the Activity in the assay filed under Rattus norvegicus [1] is 52%; in the assay filed under Rattus norvegicus [2], 85%; in the assay filed under Rattus norvegicus [3], 55%; in the assay listed under Rattus norvegicus [4] it was 85%; in the assay filed under Rattus norvegicus [5] it was 90%; in the assay listed under Rattus norvegicus [6] it was 74%.
Consider `O=C(O)c1ccc(OCC2CCCCCCCCCCC2)cc1`, for which the Activity in the assay listed under Rattus norvegicus [1] amounted to 130%; in the assay filed under Rattus norvegicus [2], 105%; in the assay listed under Rattus norvegicus [3], 160%; in the assay listed under Rattus norvegicus [4], 101%; in the assay listed under Rattus norvegicus [5], 104%; in the assay listed under Rattus norvegicus [6] it was 123%.
Take `O=C(O)c1ccc(OCCCCCCCCCCCCS)cc1`: the Activity worked out at 46% in the assay filed under Rattus norvegicus [1]; 81% in the assay listed under Rattus norvegicus [2]; 26% in the assay filed under Rattus norvegicus [3]; 79% in the assay filed under Rattus norvegicus [4]; 88% in the assay listed under Rattus norvegicus [5]; 61% in the assay listed under Rattus norvegicus [6].
Consider `CCCCCCCCCCCC(S)CCOc1ccc(C(=O)O)cc1` (stereo unspecified), for which the Activity in the assay filed under Rattus norvegicus [1] is recorded as 53%; in the assay filed under Rattus norvegicus [2] it was 89%; in the assay filed under Rattus norvegicus [3], 47%; in the assay listed under Rattus norvegicus [4], 83%; in the assay filed under Rattus norvegicus [5] it was 94%; in the assay listed under Rattus norvegicus [6], 76%.
Turning to `CC[S+]([O-])CCCCCCCCCCCCCCCCOc1ccc(C(=O)O)cc1` (stereo unspecified), the Activity came out at 80% in the assay listed under Rattus norvegicus [1]; 81% in the assay filed under Rattus norvegicus [2]; 55% in the assay filed under Rattus norvegicus [3]; 94% in the assay filed under Rattus norvegicus [4]; 89% in the assay filed under Rattus norvegicus [5]; 87% in the assay filed under Rattus norvegicus [6].
Take `CCCCNC(=O)CCCCCCCCCCOc1ccc(C(=O)O)cc1`: the Activity was found to be 87% in the assay filed under Rattus norvegicus [1]; 96% in the assay listed under Rattus norvegicus [2]; 85% in the assay filed under Rattus norvegicus [3]; 88% in the assay filed under Rattus norvegicus [4]; 99% in the assay listed under Rattus norvegicus [5]; 93% in the assay filed under Rattus norvegicus [6].
For `CCCCCCCCCCCC(=O)CCOc1ccc(C(=O)O)cc1`, the Activity in the assay filed under Rattus norvegicus [1] is 75%; in the assay listed under Rattus norvegicus [2], 89%; in the assay filed under Rattus norvegicus [3] it was 74%; in the assay listed under Rattus norvegicus [4], 92%; in the assay listed under Rattus norvegicus [5] it was 89%; in the assay filed under Rattus norvegicus [6] it was 84%.
For `CCCCCCCCCCC/C=C/CCCOc1ccc(C(=O)OC)cc1`, the Activity turned out to be 57% in the assay filed under Rattus norvegicus [1]; 73% in the assay filed under Rattus norvegicus [2]; 68% in the assay listed under Rattus norvegicus [3]; 75% in the assay filed under Rattus norvegicus [4]; 68% in the assay listed under Rattus norvegicus [5]; 72% in the assay listed under Rattus norvegicus [6].
For the compound `O=C(O)c1ccc(OC2C3CC4CC(C3)CC2C4)cc1` (stereo unspecified), the Activity in the assay listed under Rattus norvegicus [1] is 82%; in the assay listed under Rattus norvegicus [2], 92%; in the assay filed under Rattus norvegicus [3], 88%; in the assay listed under Rattus norvegicus [4] it was 96%; in the assay listed under Rattus norvegicus [5], 88%; in the assay filed under Rattus norvegicus [6] it was 79%.
Turning to `CC(C)=CCC/C(C)=C/CC/C(C)=C/COc1ccc(C(=O)O)cc1`, the Activity is 111% in the assay filed under Rattus norvegicus [1]; 102% in the assay filed under Rattus norvegicus [2]; 133% in the assay listed under Rattus norvegicus [3]; 87% in the assay filed under Rattus norvegicus [4]; 108% in the assay listed under Rattus norvegicus [5]; 131% in the assay listed under Rattus norvegicus [6].
Turning to `CCCCCCCCCCCCCCCCOc1ccc(C(=O)O)cc1`, the Activity in the assay listed under Rattus norvegicus [1] worked out at 62%; in the assay listed under Rattus norvegicus [2], 83%; in the assay listed under Rattus norvegicus [3], 46%; in the assay filed under Rattus norvegicus [4] it was 74%; in the assay listed under Rattus norvegicus [5], 89%; in the assay filed under Rattus norvegicus [6], 58%.
With `CCCCCCCCCCCCCCCCOc1c(C)cc(C(=O)O)cc1C`, the Activity in the assay listed under Rattus norvegicus [1] was 79%; in the assay filed under Rattus norvegicus [2], 89%; in the assay filed under Rattus norvegicus [3], 82%; in the assay listed under Rattus norvegicus [4], 97%; in the assay listed under Rattus norvegicus [5], 78%; in the assay filed under Rattus norvegicus [6], 68%.
On to `O=C(O)c1ccc(OCCCCCCCCCCCO)cc1`, for which the Activity in the assay listed under Rattus norvegicus [1] is reported as 93%; in the assay filed under Rattus norvegicus [2], 106%; in the assay listed under Rattus norvegicus [3] it was 81%; in the assay listed under Rattus norvegicus [4], 113%; in the assay filed under Rattus norvegicus [5], 91%; in the assay listed under Rattus norvegicus [6], 83%.
Take `COC(=O)c1ccc(OCCCCCCCCCCCCl)cc1`: the Activity in the assay filed under Rattus norvegicus [1] amounted to 81%; in the assay listed under Rattus norvegicus [2] it was 108%; in the assay listed under Rattus norvegicus [3] it was 41%; in the assay filed under Rattus norvegicus [4], 102%; in the assay filed under Rattus norvegicus [5] it was 110%; in the assay filed under Rattus norvegicus [6] it was 94%.
Turning to `CCCCCCCCCCCC(CCOc1ccc(C(=O)OC)cc1)SC(C)=O` (stereo unspecified), the Activity in the assay listed under Rattus norvegicus [1] was 70%; in the assay listed under Rattus norvegicus [2], 89%; in the assay listed under Rattus norvegicus [3], 59%; in the assay listed under Rattus norvegicus [4], 81%; in the assay filed under Rattus norvegicus [5], 94%; in the assay listed under Rattus norvegicus [6], 83%.
For `CCCC[S+]([O-])CCCCCCCCCCCOc1ccc(C(=O)O)cc1` (stereo unspecified), the Activity in the assay filed under Rattus norvegicus [1] is given as 54%; in the assay listed under Rattus norvegicus [2], 97%; in the assay filed under Rattus norvegicus [3], 44%; in the assay listed under Rattus norvegicus [4], 102%; in the assay listed under Rattus norvegicus [5], 102%; in the assay filed under Rattus norvegicus [6], 83%.
Consider `O=C(O)c1ccc(OCCCCCCCCCCCSCc2ccccc2)cc1`, for which the Activity in the assay filed under Rattus norvegicus [1] was found to be 55%; in the assay listed under Rattus norvegicus [2], 75%; in the assay listed under Rattus norvegicus [3] it was 41%; in the assay filed under Rattus norvegicus [4], 77%; in the assay filed under Rattus norvegicus [5], 88%; in the assay filed under Rattus norvegicus [6], 71%.
Consider `CCCCNCCCCCCCCCCCOc1ccc(C(=O)OC)cc1`, for which the Activity in the assay listed under Rattus norvegicus [1] was 88%; in the assay listed under Rattus norvegicus [2], 95%; in the assay filed under Rattus norvegicus [3], 114%; in the assay listed under Rattus norvegicus [4], 96%; in the assay listed under Rattus norvegicus [5], 102%; in the assay filed under Rattus norvegicus [6], 104%.
As for `CCCCCCCCCCCCCCCCOc1c(Cl)cc(C(=O)O)cc1Cl`, the Activity in the assay filed under Rattus norvegicus [1] was 89%; in the assay filed under Rattus norvegicus [2] it was 105%; in the assay listed under Rattus norvegicus [3], 103%; in the assay listed under Rattus norvegicus [4] it was 103%; in the assay filed under Rattus norvegicus [5] it was 98%; in the assay listed under Rattus norvegicus [6], 100%.
With `O=C(O)c1ccc(OCCCCCCCCCCCCCCCOc2ccc(C(=O)O)cc2)cc1`, the Activity is reported as 77% in the assay listed under Rattus norvegicus [1]; 103% in the assay listed under Rattus norvegicus [2]; 51% in the assay filed under Rattus norvegicus [3]; 94% in the assay filed under Rattus norvegicus [4]; 97% in the assay filed under Rattus norvegicus [5]; 64% in the assay listed under Rattus norvegicus [6].
In the case of `O=C(O)c1ccc(OCCCCCCCCCCCCCCCCS)cc1`, the Activity in the assay listed under Rattus norvegicus [1] is 35%; in the assay filed under Rattus norvegicus [2] it was 82%; in the assay filed under Rattus norvegicus [3], 37%; in the assay listed under Rattus norvegicus [4], 83%; in the assay listed under Rattus norvegicus [5] it was 82%; in the assay filed under Rattus norvegicus [6], 51%.
Consider `CCCCCCCCCCCCC/C=C/COc1ccc(C(=O)O)cc1`, for which the Activity worked out at 57% in the assay filed under Rattus norvegicus [1]; 85% in the assay listed under Rattus norvegicus [2]; 46% in the assay filed under Rattus norvegicus [3]; 81% in the assay filed under Rattus norvegicus [4]; 106% in the assay filed under Rattus norvegicus [5]; 45% in the assay listed under Rattus norvegicus [6].
Take `CC(C)CCCC(C)CCCC(C)CCCC(C)CCOc1ccc(C(=O)O)cc1` (stereo unspecified): the Activity is 104% in the assay listed under Rattus norvegicus [1]; 84% in the assay filed under Rattus norvegicus [2]; 72% in the assay listed under Rattus norvegicus [3]; 71% in the assay filed under Rattus norvegicus [4]; 87% in the assay listed under Rattus norvegicus [5]; 110% in the assay filed under Rattus norvegicus [6].
On to `O=C(O)CCCCCCCCCCOc1ccc(C(=O)O)cc1`, for which the Activity was found to be 135% in the assay filed under Rattus norvegicus [1]; 100% in the assay listed under Rattus norvegicus [2]; 100% in the assay filed under Rattus norvegicus [3]; 94% in the assay listed under Rattus norvegicus [4]; 96% in the assay filed under Rattus norvegicus [5]; 118% in the assay filed under Rattus norvegicus [6].
On to `C=CCCCCCCCCCOc1ccc(C(=O)OC)cc1`, for which the Activity in the assay listed under Rattus norvegicus [1] came to 52%; in the assay listed under Rattus norvegicus [2] it was 94%; in the assay listed under Rattus norvegicus [3], 58%; in the assay filed under Rattus norvegicus [4], 90%; in the assay listed under Rattus norvegicus [5], 97%; in the assay filed under Rattus norvegicus [6], 65%.
In the case of `CCOCCCCCCCCCCCOc1ccc(C(=O)O)cc1`, the Activity was found to be 73% in the assay filed under Rattus norvegicus [1]; 109% in the assay filed under Rattus norvegicus [2]; 63% in the assay filed under Rattus norvegicus [3]; 95% in the assay filed under Rattus norvegicus [4]; 103% in the assay filed under Rattus norvegicus [5]; 66% in the assay listed under Rattus norvegicus [6].
As to `COC(=O)c1ccc(OCC(=O)C23CC4CC(CC(C4)C2)C3)cc1`, the Activity in the assay filed under Rattus norvegicus [1] worked out at 82%; in the assay listed under Rattus norvegicus [2], 96%; in the assay filed under Rattus norvegicus [3] it was 100%; in the assay listed under Rattus norvegicus [4] it was 89%; in the assay listed under Rattus norvegicus [5] it was 97%; in the assay listed under Rattus norvegicus [6] it was 88%.
As for `COCCCCCCCCCCCOc1ccc(C(=O)O)cc1`, the Activity was determined as 53% in the assay filed under Rattus norvegicus [1]; 90% in the assay listed under Rattus norvegicus [2]; 64% in the assay filed under Rattus norvegicus [3]; 97% in the assay filed under Rattus norvegicus [4]; 79% in the assay listed under Rattus norvegicus [5]; 80% in the assay listed under Rattus norvegicus [6].
